Results on three compounds are retold here after publication PMC7016294 (Acta Pharmaceutica Sinica. B, 2019).

pEC50: −log10 of the molar value. “And” between values parts separate entries of the source, which are not always exact repeats. Equal values may be shown once.

The test system of series [1] is peripheral blood lymphocytes. The series is described as follows: Peripheral blood lymphocytes. It is filed as in vivo. Conditions: SD rats, single oral dose (3 mg/kg), 1 week later. In short, it runs like this: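 Male SD rats (6–8 weeks) were randomised and bled (20 μL, tail vein) for a baseline (0 h) lymphocyte count on a haematology analyser. Each received one oral dose of test compound (0.3, 1 or 3 mg/kg, in distilled water) or vehicle. Lymphocytes were counted again at 2, 4, 8, 12, 24, 72, 96, 144 and 168 h; n = 5.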

Series [2] is described as follows: Heart rate measurement after a single oral dose. Format: in vivo. Conditions: SD rats, single oral dose 10 mg/kg. In short, it runs like this:
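Male SD rats (6–8 weeks) had baseline heart rate taken with a non-invasive rodent blood-pressure/heart-rate meter. They then received a single oral 10 mg/kg dose of test compound in distilled water, or vehicle. Heart rate was re-measured at 2, 4, 8, 12, 24 and 48 h after dosing; n = 5.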

In series [3] the test system is SDS-induced skin irritation. The series is described as follows: SDS-induced acute skin irritation and inflammation mouse model. Conditions: KM mice, MTX 1.5 mg/kg, data not shown. Format: in vivo. In short, it runs like this:
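Female KM mice had back hair removed and received 200 μL 15% SDS topically once daily for 7 days. From Day 8 they were dosed orally each day for 10 days with test compound (0.3–2.4 mg/kg, in water) or vehicle. On Day 18, skin thickness was measured. Skin was then fixed in 4% paraformaldehyde, cut into 5 μm H&E sections and scored blind (0–3 each) for epidermal thickening, fibroplasia, inflammatory infiltration and vasodilatation; n = 11.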

The target of series [4] is S1P3 (EDG3) (Homo sapiens, UniProt Q99500). The series is described as follows: β-arrestin assay. Format: cell-based. The gist of the method:
(§1)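 Test compound (DMSO stock), at a range of concentrations, was added for 2 or 4 h at 37 °C. Receptor–β-arrestin recruitment was read as β-galactosidase enzyme-fragment complementation, with chemiluminescence measured after 1 h in detection reagent at room temperature. Activity was computed from the concentration series.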

For series [5], the target named is T1, S1P4 (EDG6) (Homo sapiens, UniProt O95977).
T1 sequence (O95977 1-384): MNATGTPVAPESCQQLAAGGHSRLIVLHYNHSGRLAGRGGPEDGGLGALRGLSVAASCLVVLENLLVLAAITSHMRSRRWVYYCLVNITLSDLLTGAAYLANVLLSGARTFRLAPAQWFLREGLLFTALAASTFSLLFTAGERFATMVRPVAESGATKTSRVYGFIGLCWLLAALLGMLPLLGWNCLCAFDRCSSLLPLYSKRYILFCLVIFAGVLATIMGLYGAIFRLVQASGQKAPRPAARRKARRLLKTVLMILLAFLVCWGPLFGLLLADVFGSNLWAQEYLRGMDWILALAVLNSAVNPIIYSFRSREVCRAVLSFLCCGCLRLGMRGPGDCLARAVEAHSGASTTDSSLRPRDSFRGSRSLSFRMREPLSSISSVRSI
The series is described as follows: β-arrestin assay. Format: cell-based. The gist of the method: as §1

S1P3 (EDG3), sequence (Q99500 whole entry, the tested form may be a part): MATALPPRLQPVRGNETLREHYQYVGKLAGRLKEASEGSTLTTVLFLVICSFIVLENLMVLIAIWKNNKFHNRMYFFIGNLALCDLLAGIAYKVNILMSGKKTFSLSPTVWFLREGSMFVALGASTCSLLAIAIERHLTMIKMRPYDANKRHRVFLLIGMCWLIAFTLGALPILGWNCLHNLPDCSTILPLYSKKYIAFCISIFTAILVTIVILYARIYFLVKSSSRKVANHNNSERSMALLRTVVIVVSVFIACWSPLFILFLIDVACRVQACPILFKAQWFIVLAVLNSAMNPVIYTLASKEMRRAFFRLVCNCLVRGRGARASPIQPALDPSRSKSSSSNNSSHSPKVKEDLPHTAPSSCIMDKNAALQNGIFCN

On to `CCCCCCCCc1ccc(CCC(N)(CO)CO)cc1` [FTY720, fingolimod], for which the “Lymphocyte reduction 1 week after one administration” value in series [1] turned out to be 26%. In addition, the “Duration of heart rate decrease” value in series [2] was found to be 12 h. Also, in series [2] (as early as 2 h after treatment, 10 mg/kg), the Heart rate decrease is 22% and 20%.

For the compound `CN(Cc1cnc2nc(N)nc(N)c2n1)c1ccc(C(=O)N[C@@H](CCC(=O)O)C(=O)O)cc1` [MTX, Methotrexate], the “Body weight during treatment” value in series [3] is listed as “started to decline from Day 10”.

Turning to `CCCCCCCCCCCCC/C=C/[C@@H](O)[C@@H](N)COP(=O)(O)O` [S1P, Sphingosine-1-phosphate], the pEC50 (usually the negative decadic logarithm of the EC50, by convention in mol/L) in series [4] is 7.75; in series [5], 7.31.
